Experimental data pooled from the literature.
Each line is one published result; the experiments were not run side by side.
Target: Serine/threonine-protein kinase Sgk3 (SGK3, Homo sapiens, UniProt Q96BR1)
Sequence (Q96BR1 1-496, as in one of the studies): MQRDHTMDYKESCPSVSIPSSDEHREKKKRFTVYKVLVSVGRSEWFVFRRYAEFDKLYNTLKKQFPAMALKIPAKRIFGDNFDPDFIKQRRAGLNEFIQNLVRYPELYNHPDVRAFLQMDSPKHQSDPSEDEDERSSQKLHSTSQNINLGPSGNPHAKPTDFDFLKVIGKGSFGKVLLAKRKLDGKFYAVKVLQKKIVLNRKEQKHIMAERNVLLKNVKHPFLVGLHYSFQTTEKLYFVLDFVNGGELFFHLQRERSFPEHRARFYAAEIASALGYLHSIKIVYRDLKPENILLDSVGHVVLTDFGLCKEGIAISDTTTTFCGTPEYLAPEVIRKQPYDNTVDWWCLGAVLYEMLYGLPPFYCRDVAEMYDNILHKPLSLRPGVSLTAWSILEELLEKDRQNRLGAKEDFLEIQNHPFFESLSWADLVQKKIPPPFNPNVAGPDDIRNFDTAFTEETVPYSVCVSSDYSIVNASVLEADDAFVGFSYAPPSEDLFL

`CNC(=O)c1cc(Oc2ccc(NC(=O)Nc3ccc(Cl)c(C(F)(F)F)c3)cc2)ccn1` has an inhibition of 14% (enzyme activity; inhibitor; 0.3 µM).
With `O=C(Nc1cnn(-c2csc(C(=O)NC3COC3)c2)c1)Nc1ccccc1Cl` the remaining activity was 93.8% (enzyme activity; inhibitor; 5 µM).
With `CC(C)(O)[C@H]1CC[C@H](Nc2ccc3ncc(-c4cccc(C(F)(F)F)c4)n3n2)CC1` the remaining activity was 95.8% (enzyme activity; inhibitor; 1 µM).
`Cc1nc(C2CCN(C(=O)c3ccc(OC(F)(F)F)cc3N)CC2)c2ncc(N3CCN(C)CC3)cc2n1` has a remaining binding of 93% (cell-free assay; competition with immobilised ligand; 1 µM).
For `CC/C(=N\NC(=O)NCc1cccc(O)c1)c1ccc(O)c(C)c1O`, the inhibition was 83.9% (enzyme activity; inhibitor; 0.1 µM).
The inhibition of `CCCCNc1ncc2c(-c3ccc(F)cc3)nn(C[C@H]3CC[C@H](N)CC3)c2n1` is reported as -2.1% (target engagement in cells; inhibitor; chemoproteomics; 20 mM).
`Cn1nc(C(=O)NCc2ccc(C(=O)O)cc2)cc1-c1ccc2[nH]ccc2c1` gave a remaining binding of 96% (cell-free assay; competition with immobilised ligand; 0.1 µM).
With `CCCS(=O)(=O)Nc1ccc(F)c(C(=O)c2c[nH]c3ncc(-c4ccc(Cl)cc4)cc23)c1F` the inhibition was less than 10% (enzyme activity; inhibitor; 1 µM).
With `Cc1ccc(Nc2nccc(N(C)c3ccc4c(C)n(C)nc4c3)n2)cc1S(N)(=O)=O` the inhibition was 13% (enzyme activity; inhibitor; 10 µM).
For `CS(=O)(=O)CCNCc1ccc(-c2ccc3ncnc(Nc4ccc(OCc5cccc(F)c5)c(Cl)c4)c3c2)o1`, the remaining signal was 102% (cell-free assay; 0.5 µM).
`Cn1nc(C(F)(F)F)cc1-c1cnc(N2CCc3cc(S(=O)(=O)Nc4c(F)cc(Cl)cc4F)cc(N4CCCC4=O)c32)nc1` has a remaining binding of 78% (cell-free assay; competition with immobilised ligand; 1 µM).
`CNc1cccc2cc(C(=O)Nc3ccc(C(=O)O)cc3)c(=O)[nH]c12` has an inhibition of -2.1% (enzyme activity; inhibitor; 10 µM).
For `CO[C@@H](C)c1c(Nc2ccc([C@H](N(C)C(=O)C3CCS(=O)(=O)CC3)C(F)(F)F)cc2)cnc2cc(Cl)nn12`, the remaining binding was 100% (cell-free assay; competition with immobilised ligand; 1 µM).
For `O=C1NC(=O)c2cc(Nc3ccc(F)cc3)c(Nc3ccc(F)cc3)cc21`, the remaining signal was 102% (cell-free assay; 0.5 µM).
With `CCCOc1ccc(OC)c(F)c1C(=O)c1ccc(C(=O)N[C@@H]2CNC[C@H]2NC(=O)c2ccc3[nH]ncc3c2)cc1` the remaining activity was 23% (enzyme activity; inhibitor; 10 µM).
With `CO[C@H]1CC[C@H](CNc2ccc(S(=O)(=O)NC(=O)c3ccc(N4CCN(CC5=C(c6ccc(Cl)cc6)CC(C)(C)CC5)CC4)cc3Oc3cnc4[nH]ccc4c3)cc2[N+](=O)[O-])CC1` the remaining binding was 99% (cell-free assay; competition with immobilised ligand; 1 µM).
`CCN(CC)CCNC(=O)c1c(C)[nH]c(/C=C2\C(=O)Nc3ccc(F)cc32)c1C` gave a remaining signal of 101% (cell-free assay; 0.5 µM).
The remaining binding of `CNCc1ccccc1-c1csc([C@@H](C)Nc2nc(C)nc3cc(OC)c(OC)cc23)c1` is reported as 78% (cell-free assay; competition with immobilised ligand; 1 µM).
`CN1CC(Oc2cnc(C#N)cc2-c2ccn3nc(NC(=O)C4CC4)cc3c2)C1` has an inhibition of -3% (enzyme activity; inhibitor; 1 µM).
For `Cc1sc(C(=O)NC2COC2)cc1-n1cc(NC(=O)Nc2c(F)cccc2Cl)cn1`, the remaining activity was 90.1% (enzyme activity; inhibitor; 10 µM).
For `COc1cc2ncnc(Nc3ccc(Oc4ccccc4)cc3C)c2cc1OC`, the inhibition was 0% (enzyme activity; inhibitor; 1 µM).
`Cc1ccc(C(=O)Nc2ccc(CN3CCN(C)CC3)c(C(F)(F)F)c2)cc1C#Cc1cnc2cccnn12` gave a remaining activity of 70% (enzyme activity; inhibitor; 23.5 nM).
The remaining binding of `CCS(=O)(=O)c1cc2cc(C[C@@](O)(CC(C)(C)c3ccc(F)cc3C(N)=O)C(F)(F)F)[nH]c2cn1` is reported as 79% (cell-free assay; competition with immobilised ligand; 1 µM).
`C[C@@H]1CCN(C(=O)CC#N)C[C@@H]1N(C)c1ncnc2[nH]ccc12` gave a remaining signal of 98.1% (cell-free assay; inhibitor; 0.5 µM).
